Results published in ChEMBL document CHEMBL5321288, “Proteolytically Stable Diaza-Peptide Foldamers Mimic Helical Hot Spots of Protein-Protein Interactions and Act as Natural Chaperones” (J Med Chem, 2023).
Activity calls are given as the source filed them. The rule behind the calls is not given here. Starred links: 1 amine or outer side, 2 acyl side, 3 side chain; linkers in the order of their positions; H or OH if unused. Non-standard residues stand in square brackets, D forms with d. Residues, ends and D or L forms follow the SMILES beside them. *: point of attachment. X3 = C[C@H](O)CN(N[*:1])C(=O)NN(CCCCN)C(=O)[*:2]; X2 = CC(C)CN(NC(=O)N(C)N[*:1])C(=O)[*:2]; X1 = C[C@H](O)CN(N)C(=O)NN(CCCCN)C(=O)*

Columns and labels:
[1] = biological target: T1, Islet amyloid polypeptide (Homo sapiens) (UniProt P10997); assay: Inhibition of hIAPP aggregation assessed as ThT fluorescence intensity at 10 to 1 ratio of compound to hIAPP by ThT fluorescence spectroscopy
T1 sequence (whole entry): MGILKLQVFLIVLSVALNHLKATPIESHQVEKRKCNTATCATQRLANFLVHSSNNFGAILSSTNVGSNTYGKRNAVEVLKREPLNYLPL

[2] = biological target: Amyloid-beta precursor protein (Homo sapiens) (UniProt P05067); assay: Inhibition of Amyloid beta (1 to 42) (unknown origin) aggregation assessed as reduction in experimental fluorescence platea at 10 to 1 ratio of compound to amyloid beta (1 to 42) incubated for 48 hrs fluorescence-detected ThT-binding assay; set-up: scale not given: the % may be the effect or the level left
[3] = biological target: Amyloid-beta precursor protein (Homo sapiens) (UniProt P05067); assay: Inhibition of Amyloid beta (1 to 42) (unknown origin) aggregation assessed as extension of time of the half aggregation at 10 to 1 ratio of compound to amyloid beta (1 to 42) incubated for 48 hrs fluorescence-detected ThT-binding assay; set-up: scale not given: the % may be the effect or the level left
[4] = biological target: Amyloid-beta precursor protein (Homo sapiens) (UniProt P05067); assay: Inhibition of Amyloid beta (1 to 42) (unknown origin) fibril formation assessed as decrease in factor of rate constants of secondary nucleation(k2)/elongation(K+) at 10 to 1 ratio of compound to amyloid beta (1 to 42) incubated for 48 hrs ThT assay
[5] = biological target: Amyloid-beta precursor protein (Homo sapiens) (UniProt P05067); assay: Inhibition of Amyloid beta (1 to 42) (unknown origin) fibril formation assessed as decrease in parallel beta sheet content at 125 uM measured upto 5 hrs by CD analysis
Method in brief: (§1)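 CD at 25 °C, 195–250 nm, 0.1 cm cell, 50 nm/min, 0.1 nm resolution, five scans averaged. Aβ1-42 or Aβ1-28 at 25 μM with inhibitor at 125 μM, spectra taken at time points up to 5 h. Buffer or inhibitor spectrum subtracted, then smoothing. Secondary structure from 200–250 nm by BeStSel deconvolution.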

[6] = Plasma stability in human plasma assessed as degraded peptide at 1 uM measured after 2 hrs by UPLC-MS/MS analysis; format: ADME, cell-free
Method in brief: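 Compound at 1 μM in human plasma at 37 °C, duplicate. Sampled at 0, 15, 30, 45, 60 and 120 min. Analysed by reversed-phase UPLC, C18 at 40 °C, 4 min gradient of 0.1% formic acid in water/acetonitrile.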

[7] = biological target: Amyloid-beta precursor protein (Homo sapiens) (UniProt P05067); assay: Inhibition of Amyloid beta (1 to 42) (unknown origin) fibril formation assessed as decrease in factor of rate constants of secondary nucleation(k2)/elongation(K+) at 1 to 1 ratio of compound to amyloid beta (1 to 42) incubated for 48 hrs ThT assay
Homo sapiens = organism: Homo sapiens; assay: Inhibition of Amyloid beta (1 to 28) (unknown origin) fibril formation assessed as ratio of alpha-helical to beta strand at 125 uM measured upto 5 hrs by CD spectra analysis (reference value: 0.39); method in brief: as §1
[8] = Apparent permeability of the compound in apical to basolateral side in rat blood-brain barrier model at 5 uM; format: ADME, tissue-based; settings: not told
Method in brief: (§2)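 Rat in vitro BBB model; peptide applied at 5 or 10 μM, co-incubated with Lucifer yellow as integrity standard, solutions in low-binding tubes. Transport measured apical-to-basal and basal-to-apical, in triplicate. Apical and basal samples quantified by LC-MS/MS to give apparent permeability (Papp).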

[9] = Apparent permeability of the compound in apical to basolateral side in rat blood-brain barrier model at 10 uM; format: ADME, tissue-based; settings: not told; method in brief: as §2
[10] = Cytotoxicity against rat brain endothelial cells assessed as viability at 1 to 100 ug/ml measured after 1 hr by MTT assay; format: toxicity, cell-based; settings: endothelial cell, dose 1-100 µg/ml

Sequence of Amyloid-beta precursor protein (Homo sapiens) (P05067 whole entry): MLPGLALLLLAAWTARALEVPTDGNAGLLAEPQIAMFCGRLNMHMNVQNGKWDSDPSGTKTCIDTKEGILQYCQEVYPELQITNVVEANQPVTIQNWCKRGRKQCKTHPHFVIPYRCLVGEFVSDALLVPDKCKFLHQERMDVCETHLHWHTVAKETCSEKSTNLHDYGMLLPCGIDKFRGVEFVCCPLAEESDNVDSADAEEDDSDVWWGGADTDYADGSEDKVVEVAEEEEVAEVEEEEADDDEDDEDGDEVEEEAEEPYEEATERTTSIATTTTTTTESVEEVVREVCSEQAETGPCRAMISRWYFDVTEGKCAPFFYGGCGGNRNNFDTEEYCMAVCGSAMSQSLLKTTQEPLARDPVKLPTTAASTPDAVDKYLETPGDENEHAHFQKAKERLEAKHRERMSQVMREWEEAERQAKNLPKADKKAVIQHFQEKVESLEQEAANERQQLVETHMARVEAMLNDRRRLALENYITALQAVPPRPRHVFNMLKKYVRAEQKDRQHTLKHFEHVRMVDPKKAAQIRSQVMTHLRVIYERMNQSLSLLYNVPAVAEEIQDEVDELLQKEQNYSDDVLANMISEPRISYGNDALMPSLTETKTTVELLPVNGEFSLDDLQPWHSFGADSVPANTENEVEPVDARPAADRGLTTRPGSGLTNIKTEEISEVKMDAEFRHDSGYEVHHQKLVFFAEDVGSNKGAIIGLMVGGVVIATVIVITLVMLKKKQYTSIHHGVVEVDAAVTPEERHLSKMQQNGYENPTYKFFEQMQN

Molecule: CC(=O)NN(C[C@H](C)O)C(=O)NN(CCCCN)C(=O)N[C@@H](CO)C(=O)N[C@@H](Cc1ccc(O)cc1)C(=O)N[C@@H](Cc1c[nH]c2ccccc12)C(=O)N[C@@H](CCCCN)C(=O)NN(C)C(=O)NN(CC(C)C)C(=O)NCC(N)=O (Ac-[X3]SYWK[X2]G-NH2)
- inhibition [1]: inactive
- Activity [2]: 41%
- Activity [3]: 30%

Molecule: H-TKSYWKALG-NH2
- inhibition [1]: inactive
- Ratio [4]: 100
- inhibition [5]: Active
- metabolised at 2 h, 1 µM [6]: 99%
- Activity [2]: 59%
- inhibition [7]: inactive
- Activity [3]: 209%
- Ratio (Homo sapiens): 0.66

Molecule: CC(=O)N[C@H](C(=O)N[C@@H](CCCCN)C(=O)N[C@@H](CO)C(=O)N[C@@H](Cc1ccc(O)cc1)C(=O)N[C@@H](Cc1c[nH]c2ccccc12)C(=O)N[C@@H](CCCCN)C(=O)NN(C)C(=O)NN(CC(C)C)C(=O)NCC(N)=O)[C@@H](C)O (Ac-TKSYWK[X2]G-NH2)
- Activity [2]: 30%
- Activity [3]: 59%

Molecule: CC(C)C[C@H](NC(=O)[C@H](C)NC(=O)[C@H](CCCCN)NC(=O)[C@H](Cc1c[nH]c2ccccc12)NC(=O)[C@H](Cc1ccc(O)cc1)NC(=O)[C@H](CO)NC(=O)N(CCCCN)NC(=O)N(N)C[C@H](C)O)C(=O)NCC(N)=O (X1-SYWKALG-NH2)
- inhibition [1]: inactive
- Activity [2]: 54%
- Activity [3]: 193%

Molecule: CC(=O)NN(C[C@H](C)O)C(=O)NN(CCCCN)C(=O)N[C@@H](CO)C(=O)NN(Cc1ccc(O)cc1)C(=O)NN(CCc1c[nH]c2ccccc12)C(=O)N[C@@H](CCCCN)C(=O)N[C@@H](C)C(=O)N[C@@H](CC(C)C)C(=O)NCC(N)=O
- Activity [2]: 62%
- Activity [3]: 72%

Molecule: CC(=O)N[C@H](C(=O)N[C@@H](CCCCN)C(=O)N[C@@H](CO)C(=O)NN(Cc1ccc(O)cc1)C(=O)NN(CCc1c[nH]c2ccccc12)C(=O)N[C@@H](CCCCN)C(=O)NN(C)C(=O)NN(CC(C)C)C(=O)NCC(N)=O)[C@@H](C)O
- Activity [2]: 55%
- Activity [3]: 34%

Molecule: CC(C)CN(NC(=O)N(C)NC(=O)[C@H](CCCCN)NC(=O)[C@H](Cc1c[nH]c2ccccc12)NC(=O)[C@H](Cc1ccc(O)cc1)NC(=O)[C@H](CO)NC(=O)N(CCCCN)NC(=O)N(N)C[C@H](C)O)C(=O)NCC(N)=O (X1-SYWK[X2]G-NH2)
- inhibition [1]: inactive
- Ratio [4]: 1e+09
- inhibition [5]: Active
- metabolised at 2 h, 1 µM [6]: 6%
- Activity [2]: 57%
- Ratio [7]: 10
- Papp A→B at 5 µM [8]: 0.839 ×10⁻⁶ cm/s
- Activity [3]: 254%
- Papp A→B at 10 µM [9]: 0.677 ×10⁻⁶ cm/s
- Ratio (Homo sapiens): 2.16
- Activity [10]: Non-Toxic

Molecule: CC(C)CN(NC(=O)N(C)NC(=O)[C@H](CCCCN)NC(=O)[C@H](Cc1c[nH]c2ccccc12)NC(=O)[C@H](Cc1ccc(O)cc1)NC(=O)[C@H](CO)NC(=O)[C@H](CCCCN)NC(=O)[C@@H](N)[C@@H](C)O)C(=O)NCC(N)=O (H-TKSYWK[X2]G-NH2)
- Activity [2]: 60%
- Activity [3]: 36%

Molecule: CC(=O)N[C@H](C(=O)N[C@@H](CCCCN)C(=O)N[C@@H](CO)C(=O)NN(Cc1ccc(O)cc1)C(=O)NN(CCc1c[nH]c2ccccc12)C(=O)N[C@@H](CCCCN)C(=O)N[C@@H](C)C(=O)N[C@@H](CC(C)C)C(=O)NCC(N)=O)[C@@H](C)O
- Activity [2]: 56%
- Activity [3]: 102%

Molecule: CC(=O)NN(C[C@H](C)O)C(=O)NN(CCCCN)C(=O)N[C@@H](CO)C(=O)N[C@@H](Cc1ccc(O)cc1)C(=O)N[C@@H](Cc1c[nH]c2ccccc12)C(=O)N[C@@H](CCCCN)C(=O)N[C@@H](C)C(=O)N[C@@H](CC(C)C)C(=O)NCC(N)=O (Ac-[X3]SYWKALG-NH2)
- Activity [2]: 36%
- Activity [3]: 107%

Molecule: CC(=O)NN(C[C@H](C)O)C(=O)NN(CCCCN)C(=O)N[C@@H](CO)C(=O)NN(Cc1ccc(O)cc1)C(=O)NN(CCc1c[nH]c2ccccc12)C(=O)N[C@@H](CCCCN)C(=O)NN(C)C(=O)NN(CC(C)C)C(=O)NCC(N)=O
- Activity [2]: 41%
- Activity [3]: 42%
